Reference: ChEMBL document CHEMBL1137018 (Antimicrob Agents Chemother, 2007)
One block for each compound: values may come before it.

Experiments:
[1] = Cmax in human at 400 mg, po bid from day 11 to day 20 pretreated with placebo from day 1 to day 3 followed by washout from day 4 to day 10; format: ADME, organism-based; set-up: dose 400 mg, route oral; conditions: in vivo
In short: (§1)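 Blood (7 ml) drawn on days 20 and 30 at 0.5–12 h postdose, centrifuged at 1,700 x g about 10 min at about 4°C, plasma stored at about –20°C. Validated LC/MS/MS assay; noncompartmental analysis, with Cmax and Tmax read directly from concentration-time data.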

[2] = Cmax in human at 400 mg, po bid from day 11 to day 20 pretreated with placebo from day 1 to day 3 followed by washout from day 4 to day 10 followed by 400 mg, po of drug coadministered with placebo from day 21 to day 30; format: ADME, organism-based; set-up: dose 400 mg, route oral; conditions: in vivo; in short: as §1
[3] = Tmax in human at 400 mg, po bid from day 11 to day 20 pretreated with placebo from day 1 to day 3 followed by washout from day 4 to day 10; format: ADME, organism-based; conditions: in vivo; in short: as §1
[4] = AUC (0 to 12 hrs) in human at 100 mg, po bid from day 11 to day 20 pretreated with voriconazole 400 mg, po bid on day 1 and 200 mg, po bid on day 2 and 3 followed by washout from day 4 to day 10 followed by 100 mg, po of drug coadministered with voriconazole 200 mg, po from day 21 to day 30; format: ADME, organism-based; set-up: dose 100 mg, time < 12 hr, route oral; conditions: plasma; in short: as §1
[5] = Cmax in human at 100 mg, po bid from day 11 to day 20 pretreated with voriconazole 400 mg, po bid on day 1 and 200 mg, po bid on day 2 and 3 followed by washout from day 4 to day 10; format: ADME, organism-based; set-up: dose 100 mg, route oral; conditions: in vivo; in short: as §1
[6] = Tmax in human at 400 mg, po bid from day 11 to day 20 pretreated with placebo from day 1 to day 3 followed by washout from day 4 to day 10 followed by 400 mg, po of drug coadministered with placebo from day 21 to day 30; format: ADME, organism-based; conditions: in vivo; in short: as §1
[7] = Cmax in human at 400 mg, po bid from day 11 to day 20 pretreated with voriconazole 400 mg, po bid on day 1 and 200 mg, po bid on day 2 and 3 followed by washout from day 4 to day 10 followed by 400 mg, po of drug coadministered with voriconazole 200 mg, po from day 21 to day 30; format: ADME, organism-based; set-up: dose 400 mg, route oral; conditions: in vivo; in short: as §1
[8] = Tmax in human at 400 mg, po bid from day 11 to day 20 pretreated with voriconazole 400 mg, po bid on day 1 and 200 mg, po bid on day 2 and 3 followed by washout from day 4 to day 10 followed by 400 mg, po of drug coadministered with voriconazole 200 mg, po from day 21 to day 30; format: ADME, organism-based; conditions: in vivo; in short: as §1
[9] = AUC (0 to 12 hrs) in human at 400 mg, po bid from day 11 to day 20 pretreated with placebo from day 1 to day 3 followed by washout from day 4 to day 10; format: ADME, organism-based; set-up: dose 400 mg, time < 12 hr, route oral; conditions: plasma; in short: as §1
[10] = Cmax in human at 400 mg, po bid from day 11 to day 20 pretreated with voriconazole 400 mg, po bid on day 1 and 200 mg, po bid on day 2 and 3 followed by washout from day 4 to day 10; format: ADME, organism-based; set-up: dose 400 mg, route oral; conditions: in vivo; in short: as §1
[11] = Tmax in human at 100 mg, po bid from day 11 to day 20 pretreated with voriconazole 400 mg, po bid on day 1 and 200 mg, po bid on day 2 and 3 followed by washout from day 4 to day 10 followed by 100 mg, po of drug coadministered with voriconazole 200 mg, po from day 21 to day 30; format: ADME, organism-based; conditions: in vivo
[12] = AUC (0 to 12 hrs) in human at 400 mg, po bid from day 11 to day 20 pretreated with voriconazole 400 mg, po bid on day 1 and 200 mg, po bid on day 2 and 3 followed by washout from day 4 to day 10 followed by 400 mg, po of drug coadministered with voriconazole 200 mg, po from day 21 to day 30; format: ADME, organism-based; set-up: time < 12 hr, dose 400 mg, route oral; conditions: plasma; in short: as §1
[13] = AUC (0 to 12 hrs) in human at 400 mg, po bid from day 11 to day 20 pretreated with voriconazole 400 mg, po bid on day 1 and 200 mg, po bid on day 2 and 3 followed by washout from day 4 to day 10; format: ADME, organism-based; set-up: dose 400 mg, time < 12 hr, route oral; conditions: plasma; in short: as §1
[14] = Tmax in human at 400 mg, po bid from day 11 to day 20 pretreated with voriconazole 400 mg, po bid on day 1 and 200 mg, po bid on day 2 and 3 followed by washout from day 4 to day 10; format: ADME, organism-based; conditions: in vivo; in short: as §1
[15] = AUC (0 to 12 hrs) in human at 100 mg, po bid from day 11 to day 20 pretreated with voriconazole 400 mg, po bid on day 1 and 200 mg, po bid on day 2 and 3 followed by washout from day 4 to day 10; format: ADME, organism-based; set-up: dose 100 mg, time < 12 hr, route oral; conditions: plasma; in short: as §1
[16] = Tmax in human at 100 mg, po bid from day 11 to day 20 pretreated with voriconazole 400 mg, po bid on day 1 and 200 mg, po bid on day 2 and 3 followed by washout from day 4 to day 10; format: ADME, organism-based; conditions: in vivo; in short: as §1
[17] = Cmax in human at 100 mg, po bid from day 11 to day 20 pretreated with voriconazole 400 mg, po bid on day 1 and 200 mg, po bid on day 2 and 3 followed by washout from day 4 to day 10 followed by 100 mg, po of drug coadministered with voriconazole 200 mg, po from day 21 to day 30; format: ADME, organism-based; set-up: dose 100 mg, route oral; conditions: in vivo; in short: as §1
[18] = AUC (0 to 12 hrs) in human at 400 mg, po bid from day 11 to day 20 pretreated with placebo from day 1 to day 3 followed by washout from day 4 to day 10 followed by 400 mg, po of drug coadministered with placebo from day 21 to day 30; format: ADME, organism-based; set-up: dose 400 mg, time < 12 hr, route oral; conditions: plasma; in short: as §1
[19] = Tmax in human at 400 mg, po bid on day 1 and 200 mg, po bid on day 2 and 3 measured after 3 days; format: ADME, organism-based; conditions: in vivo
In short: (§2)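 Healthy male volunteers. […] Plasma was sampled on days 3 and 30 at 0.5–12 h postdose. Samples were solid-phase extracted and assayed by LC/MS/MS (range 10 to 2,500 ng/ml). Cmax and Tmax were read directly from the data; AUC0-12 was noncompartmental.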

[20] = test system: Homo sapiens; experiment: Decrease in Cmax of ritonavir in human at 400 mg, po bid on day 1 and 200 mg, po bid on day 2 and 3 followed by 7 days of washout period then treated with ritonavir 100 mg, po for 10 days followed by 200 mg, po of drug coadministered with ritonavir 100 mg, po till day 30; format: ADME, organism-based; conditions: in vivo
[21] = test system: Homo sapiens; experiment: Toxicity in human assessed as mortality at 400 mg, po bid on day 1 and 200 mg, po bid on day 2 and 3 followed by 7 days of washout period then treated with ritonavir 400 mg, po for 10 days followed by 200 mg, po of drug coadministered with ritonavir 400 mg, po till day 30; format: organism-based; conditions: in vivo
In short: (§3)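 Healthy male subjects were followed for adverse events throughout dosing. Vital signs and 12-lead ECGs were recorded predose and 1, 3 and 8 h after the morning voriconazole dose on days 1, 3, 11, 15, 20, 21, 25 and 30. The baseline was the mean of triplicate day-1 predose ECGs. Safety data were summarized descriptively.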

[22] = AUC (0 to 12 hrs) in human at 400 mg, po bid on day 1 and 200 mg, po bid on day 2 and 3 measured after 3 days; format: ADME, organism-based; set-up: dose 400 mg, time < 12 hr, route oral; conditions: plasma; in short: as §2
[23] = Tmax in human at 400 mg, po bid on day 1 and 200 mg, po bid on day 2 and 3 followed by 7 days of washout period then treated with ritonavir 400 mg, po for 10 days followed by 200 mg, po of drug coadministered with 400 mg, po ritonavir till day 30; format: ADME, organism-based; conditions: in vivo; in short: as §2
[24] = Cmax in human at 400 mg, po bid on day 1 and 200 mg, po bid on day 2 and 3 followed by 7 days of washout period then treated with ritonavir 400 mg, po for 10 days followed by 200 mg, po of drug coadministered with 400 mg, po ritonavir till day 30; format: ADME, organism-based; set-up: dose 400 mg, route oral; conditions: in vivo; in short: as §2
[25] = Cmax in human at 400 mg, po bid on day 1 and 200 mg, po bid on day 2 and 3 followed by 7 days of washout period then treated with ritonavir 100 mg, po for 10 days followed by 200 mg, po of drug coadministered with 100 mg, po ritonavir till day 30; format: ADME, organism-based; set-up: dose 400 mg, route oral; conditions: in vivo; in short: as §2
[26] = test system: Homo sapiens; experiment: Toxicity in human assessed as serious adverse events at 400 mg, po bid on day 1 and 200 mg, po bid on day 2 and 3 followed by 7 days of washout period then treated with ritonavir 100 mg, po for 10 days followed by 200 mg, po of drug coadministered with ritonavir 100 mg, po till day 30; format: organism-based; conditions: in vivo; in short: as §3
[27] = Tmax in human at 400 mg, po bid on day 1 and 200 mg, po bid on day 2 and 3 followed by 7 days of washout period then treated with ritonavir 100 mg, po for 10 days followed by 200 mg, po of drug coadministered with 100 mg, po ritonavir till day 30; format: ADME, organism-based; conditions: in vivo; in short: as §2
[28] = Cmax in human at 400 mg, po bid on day 1 and 200 mg, po bid on day 2 and 3 measured after 3 days; format: ADME, organism-based; set-up: dose 400 mg, route oral; conditions: in vivo; in short: as §2
[29] = test system: Homo sapiens; experiment: Toxicity in human assessed as serious adverse events at 400 mg, po bid on day 1 and 200 mg, po bid on day 2 and 3 followed by 7 days of washout period then treated with ritonavir 400 mg, po for 10 days followed by 200 mg, po of drug coadministered with ritonavir 400 mg, po till day 30; format: organism-based; conditions: in vivo; in short: as §3
[30] = AUC (0 to 12 hrs) in human at 400 mg, po bid on day 1 and 200 mg, po bid on day 2 and 3 followed by 7 days of washout period then treated with ritonavir 100 mg, po for 10 days followed by 200 mg, po of drug coadministered with 100 mg, po ritonavir till day 30; format: ADME, organism-based; set-up: time < 12 hr, dose 400 mg, route oral; conditions: plasma; in short: as §2
[31] = AUC (0 to 12 hrs) in human at 400 mg, po bid on day 1 and 200 mg, po bid on day 2 and 3 followed by 7 days of washout period then treated with ritonavir 400 mg, po for 10 days followed by 200 mg, po of drug coadministered with 400 mg, po ritonavir till day 30; format: ADME, organism-based; set-up: time < 12 hr, dose 400 mg, route oral; conditions: plasma; in short: as §2
[32] = test system: Homo sapiens; experiment: Toxicity in human assessed as mortality at 400 mg, po bid on day 1 and 200 mg, po bid on day 2 and 3 followed by 7 days of washout period then treated with ritonavir 100 mg, po for 10 days followed by 200 mg, po of drug coadministered with ritonavir 100 mg, po till day 30; format: organism-based; conditions: in vivo; in short: as §3
[33] = test system: Homo sapiens; experiment: Toxicity in human assessed as mortality at 400 mg, po bid on day 1 and 200 mg, po bid on day 2 and 3 measured after 3 days; format: organism-based; conditions: in vivo, 72 h; in short: as §3
[34] = test system: Homo sapiens; experiment: Toxicity in human assessed as serious adverse events at 400 mg, po bid on day 1 and 200 mg, po bid on day 2 and 3 measured after 3 days; format: organism-based; conditions: in vivo, 72 h; in short: as §3

- Cmax [1]: 10500 ng/mL
- Cmax [2]: 10200 ng/mL
- Tmax [3]: 1 h
- AUC at 12 h [4]: 6430 ng·h/mL
- Cmax [5]: 1410 ng/mL
- Tmax [6]: 1 h
- Cmax [7]: 10400 ng/mL
- Tmax [8]: 1 h
- AUC at 12 h [9]: 65300 ng·h/mL
- Cmax [10]: 10700 ng/mL
- Tmax [11]: 3 h
- AUC at 12 h [12]: 65900 ng·h/mL
- AUC at 12 h [13]: 68000 ng·h/mL
- Tmax [14]: 1.5 h
- AUC at 12 h [15]: 7810 ng·h/mL
- Tmax [16]: 1 h
- Cmax [17]: 992 ng/mL
- AUC at 12 h [18]: 58400 ng·h/mL
Compound: CC(C)c1nc(CN(C)C(=O)N[C@H](C(=O)N[C@@H](Cc2ccccc2)C[C@H](O)[C@H](Cc2ccccc2)NC(=O)OCc2cncs2)C(C)C)cs1 [RITONAVIR]

Compound: C[C@@H](c1ncncc1F)[C@](O)(Cn1cncn1)c1ccc(F)cc1F [VORICONAZOLE]
- Tmax [19]: 1.5 h
- Activity [20]: Non-toxic
- Activity [21]: Non-toxic
- AUC at 12 h [22]: 26500 ng·h/mL
- Tmax [23]: 1 h
- Cmax [24]: 1220 ng/mL
- Cmax [25]: 2810 ng/mL
- Activity [26]: Non-toxic
- Tmax [27]: 1.5 h
- Cmax [28]: 3360 ng/mL
- Activity [29]: Non-toxic
- AUC at 12 h [30]: 19500 ng·h/mL
- AUC at 12 h [31]: 4250 ng·h/mL
- Activity [32]: Non-toxic
- Activity [33]: Non-toxic
- Activity [34]: Non-toxic
